The list is not random: actives were taken first. Their share in the collection is about 1.6%.
RAD54 inh: inhibitors of human RAD54 branch migration, primary screen, biochemical, fluorescence, single point. RAD54 Holliday junction branch migration, FAM/BHQ fluorescence. inhibition, % at 10.4 µM. DNA repair and recombination protein RAD54-like (Homo sapiens), Q92698. AID 602329, 2012. 0.14% of 360,000 active;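 active = mean normalized replicate activity at least 40 and at least half of replicates scoring 40 or more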;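 also: inhibitors cause a drop in the FAM fluorescence signal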
Apaf1 inhib: inhibitors of human Apaf-1 apoptosome, primary screen, biochemical, DEVD-Rh110 fluorescence, uHTS; 0.71% of 330,000 active; reconstituted apoptosome caspase-3 activity; inhibition, % at 20 µM; Apoptotic protease-activating factor 1 (Homo sapiens), O14727; active = inhibition of at least 40% at 20 µM
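Material: reconstituted apoptosome with Apaf-1, cytochrome c, caspase-9, procaspase-3, dATP; medium: pH 7.5 Hepes buffer with CHAPS, BSA, DTT; also added: cytochrome c and DEVD-Rh110 substrate; timing: 30 min plus 50 min, RT; signal: Rh110 fluorescence intensity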
Neddyl block: inhibitors of cullin neddylation, primary screen, biochemical, TR-FRET, uHTS, NAE and Ubc12; NEDD8-conjugating enzyme Ubc12 (Homo sapiens) + NEDD8-activating enzyme E1 regulatory …; calls only at 25 µM; 0.58% of 360,000 active; AID 651699, 2012; in the data active = inhibition above about 36%
Target sequence (P61081 whole entry, looked up): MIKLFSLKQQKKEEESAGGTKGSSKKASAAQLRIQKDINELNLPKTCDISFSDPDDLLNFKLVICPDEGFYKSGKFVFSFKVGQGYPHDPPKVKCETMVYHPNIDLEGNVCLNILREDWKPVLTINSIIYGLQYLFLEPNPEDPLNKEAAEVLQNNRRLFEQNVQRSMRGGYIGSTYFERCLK
Target sequence (Q13564 whole entry, looked up): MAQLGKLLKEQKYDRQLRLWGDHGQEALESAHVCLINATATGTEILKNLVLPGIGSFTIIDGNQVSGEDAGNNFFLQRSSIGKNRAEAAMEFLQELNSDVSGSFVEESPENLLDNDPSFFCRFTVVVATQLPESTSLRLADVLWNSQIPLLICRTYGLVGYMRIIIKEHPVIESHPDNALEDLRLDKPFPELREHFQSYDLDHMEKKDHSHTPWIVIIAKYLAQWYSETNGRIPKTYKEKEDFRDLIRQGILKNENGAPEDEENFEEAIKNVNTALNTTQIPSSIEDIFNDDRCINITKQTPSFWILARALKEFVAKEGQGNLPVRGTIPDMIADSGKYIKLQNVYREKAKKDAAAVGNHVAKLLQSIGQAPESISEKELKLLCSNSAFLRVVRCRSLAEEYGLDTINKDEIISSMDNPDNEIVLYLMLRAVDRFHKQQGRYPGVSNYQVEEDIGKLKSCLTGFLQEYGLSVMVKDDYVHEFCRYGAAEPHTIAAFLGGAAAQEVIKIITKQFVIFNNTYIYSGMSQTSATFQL
RAD52 inh: RAD52 DNA annealing inhibitors, primary screen, biochemical, FRET, single point, set 2; DNA repair protein RAD52 homolog (Homo sapiens), P43351; recombinant RAD52 DNA annealing, FRET fluorescence; inhibition, % at 18.7 µM; 0.46% of 360,000 active; AID 651710, 2012;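 active = every replicate showing at least 50% inhibition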
DNA FID counter: compounds displacing fluorescent DNA intercalator, primary screen, artefact control for HCV NS3 helicase inhibitor project, biochemical, FID fluorescence; DNA fluorescent intercalator displacement; 0.17% of 290,000 active; inhibition, % at 7.9 µM; in the data active = inhibition above about 37%;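 also: higher means more ethidium bromide displaced from hairpin DNA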
UBC13 inh: UBC13 polyubiquitin chain formation inhibitors, primary screen, biochemical, TR-FRET, uHTS | 0.47% of 330,000 active | Ubiquitin-conjugating enzyme E2 N (Homo sapiens), P61088 | inhibition, % at 20 µM | AID 485273, 2010; in the data active = inhibition above about 45%, passing the limit was not always enough
Numbers stand for hits; ! = repeats disagree.

O=c1c(-c2cccs2)nc2ccccc2n1C(c1ccccn1)c1nc2ccccc2[nH]1 (stereo not given) was read as RAD52 inh inactive.
Screening COc1cccc(CNC(=O)C[C@@H]2CC[C@@H](NC(=O)C3CCC3)[C@@H](CO)O2)c1 returned RAD54 inh inactive and RAD52 inh inactive.
For O=C(C[C@H]1C[C@H]2c3cc(NS(=O)(=O)c4ccc(F)cc4)ccc3O[C@H]2[C@H](CO)O1)NCc1ccccc1F the results were RAD54 inh inactive and RAD52 inh inactive.
O=C(C[C@H]1CC[C@@H]2[C@H](COC[C@@H](O)CN2Cc2ccccc2F)O1)N[C@H]1CCN(Cc2ccccc2)C1 was read as RAD54 inh inactive and RAD52 inh inactive.
CCN(CC)CCNC(=O)c1ccc(NC(=O)c2cn(-c3ccccc3)nc2-c2cccs2)cc1 was read as Apaf1 inhib inactive, Neddyl block inactive, RAD52 inh inactive, DNA FID counter inactive and UBC13 inh 103.
For NC1=C(Br)C(=O)c2ccccc2C1=O the results were RAD54 inh inactive, Apaf1 inhib 71, Neddyl block inactive, RAD52 inh inactive, DNA FID counter inactive and UBC13 inh inactive.
`CCN(CC)c1ccc2nc3ccc(N)cc3[n+](-c3ccccc3)c2c1` gave RAD54 inh 85, Apaf1 inhib inactive, Neddyl block inactive, RAD52 inh inactive and UBC13 inh inactive.
Screening COc1ccc(C(c2c(C)n(C)n(-c3ccccc3)c2=O)c2c(C)n(C)n(-c3ccccc3)c2=O)cc1OC returned RAD54 inh inactive, Apaf1 inhib inactive, Neddyl block inactive, RAD52 inh inactive, DNA FID counter inactive and UBC13 inh inactive.
Screening CC(C)n1ncc2c(C(=O)NCCc3ccc(S(N)(=O)=O)cc3)cc(C3CC3)nc21 returned RAD54 inh inactive, Apaf1 inhib inactive, Neddyl block active, RAD52 inh inactive and UBC13 inh inactive.
Screening C[C@@H]1CCCCO[C@H](CN(C)Cc2ccccc2)[C@@H](C)CN([C@@H](C)CO)C(=O)c2cc(NS(=O)(=O)c3ccc(Cl)cc3)ccc2O1 returned RAD54 inh inactive and RAD52 inh 64.0.
For CN(C)CCNC(=O)COc1ccc(C23CC4CC(CC(C4)C2)C3)cc1 the results were Apaf1 inhib inactive, Neddyl block inactive, RAD52 inh inactive, DNA FID counter 38.0 and UBC13 inh inactive.
Screening CN(C)CC(=O)Nc1ccc2c(c1)[C@@H]1C[C@H](CC(=O)NCc3cccnc3)O[C@@H](CO)[C@@H]1O2 returned RAD54 inh inactive and RAD52 inh inactive.
Screening COc1ccc(NC(=O)N2CCCCN3[C@@H](CO)[C@H](c4ccc(C#Cc5ccccc5)cc4)[C@@H]3C2)cc1 returned RAD54 inh inactive and RAD52 inh 68.7.
COc1ccc(CN(C)C[C@H]2Oc3ccc(NS(=O)(=O)c4ccc(C)cc4)cc3C(=O)N([C@H](C)CO)C[C@H]2C)cc1 was read as RAD54 inh inactive and RAD52 inh inactive.
`O=C(O)C1=C[C@@H](c2ccc3c(c2)Cc2ccccc2-3)C[C@@H](OCCCCO)O1` gave RAD54 inh inactive and RAD52 inh inactive.
Screening Cc1ccc(S(=O)(=O)N(C)C[C@H]2Oc3ccc(NC(=O)Nc4ccc(C(F)(F)F)cc4)cc3C(=O)N([C@H](C)CO)C[C@@H]2C)cc1 returned RAD54 inh inactive and RAD52 inh inactive.
`O=[N+]([O-])c1ccc(N2CCNCC2)cc1Sc1nc2ccccc2[nH]1` gave Apaf1 inhib inactive, Neddyl block inactive, DNA FID counter 40 and UBC13 inh inactive.
`COc1ccc(-c2sc3cc4c(cc3c2-c2ccc(OCCN3CCOCC3)cc2)OCO4)cc1` gave RAD54 inh inactive, Apaf1 inhib inactive, Neddyl block inactive, RAD52 inh inactive and UBC13 inh inconclusive.
For CCN(CC)CCN(C(=O)c1ccc(S(=O)(=O)N(C)C2CCCCC2)cc1)c1nc2c(C)cccc2s1 the results were RAD54 inh inactive, Apaf1 inhib inactive, Neddyl block inactive, RAD52 inh inactive, DNA FID counter inactive and UBC13 inh inactive.
Screening Clc1ccc(-c2cc(CSc3ccccc3)on2)cc1 returned RAD54 inh inactive, Apaf1 inhib inactive, Neddyl block inactive, DNA FID counter inactive and UBC13 inh inactive.
`CO[C@H]1CC[C@@H]2CCN(C)C(=O)[C@H](C)N(C)C(=O)c3cc(C#N)ccc3OC[C@H]1O2` gave RAD54 inh inactive and RAD52 inh inactive.
Screening CCCN(C)C[C@@H]1OCCCC[C@H](C)Oc2ccc(NC(=O)Nc3cccc4ccccc34)cc2C(=O)N([C@H](C)CO)C[C@@H]1C returned RAD52 inh inactive.
Screening CCN(CC)CCNC(=O)c1cn(CC)c2cc(N3CCN(C)CC3)c(F)cc2c1=O returned RAD54 inh inactive, Apaf1 inhib inactive, Neddyl block active, RAD52 inh inactive, DNA FID counter 38.0 and UBC13 inh inactive.
Screening COc1ccc(/C=N/Nc2cc(OC)ncn2)cc1 returned Neddyl block inactive, RAD52 inh inactive and DNA FID counter inactive.
NC1=NC[C@H](Cc2ccc(O)cc2)N1CCCCC1CCCCC1 was read as RAD54 inh inactive, Apaf1 inhib 53, Neddyl block inactive, RAD52 inh inactive and UBC13 inh 73.
Screening Cc1[nH]n(-c2ccccc2)c(=O)c1C(C[N+](=O)[O-])c1ccc(Cl)cc1 (stereo not given) returned RAD54 inh inactive, Apaf1 inhib 88, Neddyl block inactive, DNA FID counter inactive and UBC13 inh inactive.
Screening N#Cc1cccc(-c2ccc3c(c2)[C@H]2[C@H](CCN2Cc2ccncc2)[C@@H](CO)N3)c1 returned RAD52 inh inactive.
`CC(C)Nc1nc(NCCN2CCCC2)c2sc(-c3ccccc3)cc2n1` gave RAD54 inh inactive, Neddyl block inactive and RAD52 inh 76.1.
Screening C[C@H]1CN([C@@H](C)CO)C(=O)c2cccc(NS(C)(=O)=O)c2O[C@H]1CN(C)Cc1ccc2c(c1)OCO2 returned RAD54 inh inactive and RAD52 inh inactive.
Screening CCOC(=O)CC(=O)CSc1ccc2nnc(-c3ccc(F)cc3)n2n1 returned RAD54 inh inactive, Apaf1 inhib inactive, Neddyl block active, DNA FID counter inactive and UBC13 inh inactive.

Assay outcomes as filed in PubChem.
